RGS4 pot – potentiators or activators of RGS4. B-score at 10 µM. 310,000 tested, 0.92% active. HEK293 M3R/inducible RGS4, carbachol calcium flux Fluo4; active compounds read low. AID 463111;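 active = B-score of the integrated calcium signal more than 4 SD below the library mean, with starting fluorescence not abnormally high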;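 note: negative B-score means reduced calcium response which marks RGS4 activation or potentiation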
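Also added: carbachol at ECmax as muscarinic agonist stimulus; Assay system: HEK293 cells with stable M3R and inducible RGS4; Timing: overnight RGS4 induction, 30 min dye load 37 °C, 20 min compound RT; Measured by: Fluo4-AM (2 µM) calcium-flux fluorescence, kinetic read.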
MrgX1 ag – agonists of human MrgX1 receptor. Q96LB2. MrgX1-HEK293 cells, Fluo-4 calcium fluorescence, agonist mode; active compounds read high. B-score at 10 µM. 310,000 tested, 0.44% active. AID 588627;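 active = calcium response B-score plate-corrected fluorescence ratio at least 3 library SD, with starting fluorescence B-score inside 5 SD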
Target sequence (Q96LB2 whole entry, looked up): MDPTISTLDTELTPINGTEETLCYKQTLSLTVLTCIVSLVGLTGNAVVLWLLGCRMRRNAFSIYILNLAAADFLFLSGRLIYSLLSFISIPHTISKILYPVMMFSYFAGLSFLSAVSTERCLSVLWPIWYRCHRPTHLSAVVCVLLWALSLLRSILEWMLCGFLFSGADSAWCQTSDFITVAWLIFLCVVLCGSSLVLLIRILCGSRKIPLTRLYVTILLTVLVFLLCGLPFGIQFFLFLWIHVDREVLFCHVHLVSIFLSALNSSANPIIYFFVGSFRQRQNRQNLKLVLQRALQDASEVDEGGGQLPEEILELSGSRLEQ
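Material – MrgX1-expressing HEK293 cells · Input – 15,000 cells seeded per well · Dosing – compound as first of three additions · Times – overnight seeding, then 1 h dark dye loading · Measured by – kinetic Fluo-4 NW fluorescence of intracellular calcium · Read-out – B-scored fluorescence response ratio · Benchmarks – positive and negative control wells on each plate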
RGS4 inh – human RGS4 inhibition; 310,000 tested, 0.45% active; HEK293 M3R/RGS4 inducible, Fluo-4 calcium flux; active compounds read high; triggered by carbachol at its EC20; AID 463165; B-score at 10 µM; P49798;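 active = B-score, a plate-corrected calcium signal, over three deviations above library mean, with baseline fluorescence within five deviations of library mean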;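 note: RGS4 expression induced by doxycycline in cells with stable M3 receptor; B-score is computed from the integrated fluorescence ratio over baseline after carbachol; higher B-score means a larger calcium signal and so more RGS4 inhibition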
Target sequence (P49798 whole entry, looked up): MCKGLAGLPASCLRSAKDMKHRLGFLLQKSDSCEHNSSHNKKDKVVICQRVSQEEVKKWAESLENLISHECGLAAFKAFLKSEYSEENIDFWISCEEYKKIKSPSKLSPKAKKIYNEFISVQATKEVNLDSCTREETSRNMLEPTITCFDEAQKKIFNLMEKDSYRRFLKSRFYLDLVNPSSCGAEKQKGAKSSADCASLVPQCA
MrgX1 antag – antagonists of human MrgX1 receptor | Q96LB2 | MRGX1-HEK293 calcium flux, Fluo-4, BAM8-22 antagonism; active compounds read low | 310,000 tested, 1.3% active | B-score at 10 µM | AID 588676;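 active = calcium-response B-score plate-corrected more than 3 library SD below zero, starting fluorescence within 5 deviations, no agonist response on first addition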;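 note: peak minus trough fluorescence over baseline after final BAM8-22 challenge near maximal dose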
MrgX1 PAM – allosterically activates human MrgX1 receptor signaling | Q96LB2 | MrgX1-HEK293, Fluo-4 calcium flux, FDSS; active compounds read high | B-score at 10 µM | 310,000 tested, 0.63% active | AID 588675;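 active = plate-corrected calcium response at least 3 library SD above typical, normal starting fluorescence, not activating the receptor alone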;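 note: compound read alongside a low EC10 to EC30 dose of BAM8-22 agonist; peak minus trough fluorescence over baseline measured at the second addition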
MrgX1 ant reconf – confirmation of human MrgX1 receptor antagonists; shares compounds with MrgX1 antag; MrgX1-HEK293, BAM8-22 calcium flux, Fluo-4; active compounds read low; remaining BAM8-22 calcium response % of control (active compounds read low), % at 10 µM; 2,300 tested, 19% active;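 active = remaining agonist calcium response no higher than 100% minus 3 SD of agonist-only control wells, with starting fluorescence near control levels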;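 note: agonist BAM8-22 given at a near maximal EC90 to ECmax level; peak minus minimum fluorescence divided by baseline after agonist addition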
HEK293 Ca flux – counter-screen for MrgX1 antagonists: effect in parental HEK293 cells. shares compounds with MrgX1 antag. Fluo-4 calcium fluorescence, FDSS. fluorescence ratio F(max-min)/F0 at 10 µM. 4,000 tested, 2% active. AID 624111;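 active = duplicate-averaged calcium fluorescence ratio at least three times the standard deviation of buffer wells, a nonspecific response in parental cells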
HEK293 Ca counter – MrgX1 allosteric activator counter-screen hit in parental HEK293 cells; AID 624114; parental HEK293 calcium flux, Fluo-4 fluorescence ratio; active compounds read high; shares compounds with MrgX1 antag; fluorescence ratio F(max-min)/F0 at 10 µM; 4,000 tested, 0.4% active;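 active = calcium fluorescence ratio, averaged over duplicates, at least 3 SD of the buffer-well ratio, meaning a nonspecific response in receptor-free cells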;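 note: untransfected parental HEK293 lacking MrgX1 used as counterscreen for MrgX1 allosteric activators; fluorescence change taken during the second addition on a kinetic imager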
HEK293 Ca cntr2 – activity in parental HEK293 cells lacking MrgX1 receptor. 4,000 tested, 8.7% active. Fluo-4 calcium fluorescence (FDSS); active compounds read high. shares compounds with MrgX1 antag. fluorescence ratio F(max-min)/F0 at 10 µM;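 active = calcium fluorescence ratio at least three times the spread of buffer wells, meaning a non-specific response in parental cells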
Active calls of the source: *; i = inactive; x = no result shown. Rows were chosen to be rich in hits. Some 3.5% of all compounds tested hit in one or more screens of this group.

SMILES	RGS4 pot	MrgX1 ag	RGS4 inh	MrgX1 antag	MrgX1 PAM	MrgX1 ant reconf	HEK293 Ca flux	HEK293 Ca counter	HEK293 Ca cntr2
COc1cc(C2C(C#N)=C(N)Oc3cc(O)ccc32)cc(OC)c1OC (stereo not given)	i	i	i	i	i	x	x	x	x
COc1ccc(CCNC(=O)c2c(N)no[n+]2[O-])cc1OC	i	i	i	i	i	x	x	x	x
N=c1c(S(=O)(=O)c2ccc(Br)cc2)cc2c(=O)n3ccccc3nc2n1Cc1ccco1	i	i	i	-4.6*	i	82%*	i	i	i
O=C(c1ccc(Cl)c(S(=O)(=O)N2CCCCCC2)c1)N1CCN(c2ccccc2O)CC1	i	i	i	-4.8*	i	80%*	i	i	i
COc1ccc(CNC(=O)COc2cc3c(c4oc(=O)cc(C)c24)CCC(C)(C)O3)cc1OC	i	i	i	-4.7*	i	i	i	i	i
CCCCNC(=S)Nc1ccc(SC(F)F)cc1	i	i	i	-6.9*	i	i	i	i	i
CCN=c1scc(-c2ccc3c(c2)NC(=O)CO3)n1N=C1CCCC1	i	i	i	i	i	x	x	x	x
Cc1ccc(Oc2nnc(-c3cccs3)c3ccccc23)cc1	i	i	i	i	i	x	x	x	x
COCCN=C1Sc2nc3ccc(C)cc3cc2CN1Cc1ccco1	i	i	i	-5.4*	i	i	i	i	i
CCCCC[n+]1cccc2c3ccccc3ccc21	i	i	i	i	i	x	x	x	x
CC(=O)NC1C(=O)N(CCN2CCOCC2)c2ccc(Cl)cc21 (stereo not given)	i	i	i	-8.7*	i	i	i	i	i
O=C(/C=C/c1ccccc1)N1CCN(CCN2C(=O)c3cccc4cccc(c34)C2=O)CC1	i	i	i	i	i	x	x	x	x
COc1ccccc1NC(=O)N1CCCC1C(=O)NCc1ccccc1 (stereo not given)	i	i	i	-5.7*	i	i	i	i	i
O=C(Nc1ccncc1)c1ccc(Cl)c(S(=O)(=O)N2CCCCC2)c1	i	i	i	i	i	x	x	x	x
O=C(COc1ccccc1)N1c2ccccc2Sc2ccccc21	i	i	i	i	i	x	x	x	x
CCCOC(=O)c1ccc(NC(=O)CC(C)(C)C)cc1	i	i	i	-4.5*	i	i	i	i	i
COC(=O)C(Cc1ccccc1)NC(=O)c1cc(=O)[nH]c2ccccc12 (stereo not given)	i	i	i	-4.7*	i	i	i	i	i
CN1CCN(c2ccc(Cl)cc2NC(=O)CN2C(=O)NC(C)(c3ccccc3)C2=O)CC1 (stereo not given)	i	i	i	-4.5*	i	i	i	i	i
CC1(C)C(C#N)=C(N)OC2=C1C(=O)CCC2	i	i	i	-5.7*	i	i	i	i	i
Cc1ccccc1Cn1cc(NC(=O)COc2ccccc2)cn1	i	i	i	i	i	x	x	x	x
O=C(CSC1CC(=O)N(c2ccc(C(=O)O)cc2)C1=O)Nc1ccc(Cl)cc1 (stereo not given)	i	i	i	i	i	x	x	x	x
Cc1csc(NC(=O)c2ccc(Cn3nc(C)c(Br)c3C)o2)n1	i	i	i	-4.8*	i	74%*	i	i	i
Cc1cc2c(c(SCC(=O)N(C)c3ccccc3)n1)C(=O)OC2	i	i	i	i	i	x	x	x	x
COc1ccc(CN=Cc2c(O)[nH]c3ccccc23)cc1	i	i	i	i	i	x	x	x	x
Cc1oc2c(CN(C)C)c(O)ccc2c(=O)c1-c1ccc2ccccc2n1	i	i	i	-8.6*	i	i	i	i	i
SMILES	RGS4 pot	MrgX1 ag	RGS4 inh	MrgX1 antag	MrgX1 PAM	MrgX1 ant reconf	HEK293 Ca flux	HEK293 Ca counter	HEK293 Ca cntr2
COc1ccc(CN2CCNC(=O)C2CC(=O)NC2Cc3ccccc3C2)c(OC)c1 (stereo not given)	i	i	i	i	i	x	x	x	x
Cc1ccc(NC(=O)c2cc3cc(OC(F)(F)F)ccc3[nH]2)cc1	i	i	i	i	i	x	x	x	x
CCc1nnc(NC(=O)c2nn(-c3ccccc3)nc2C)s1	i	i	i	i	i	x	x	x	x
COc1ccc(C(=O)N2CCCC2)cc1S(=O)(=O)N1CCOCC1	i	i	i	i	i	x	x	x	x
Cc1ccccc1CSCCNS(C)(=O)=O	i	i	i	-5.3*	i	i	i	i	i
Cc1c(C(=O)OCCOc2ccccc2)[nH]c2c1C(=O)CCC2	i	i	i	-5.2*	i	67%*	i	i	i
Cc1onc(-c2ccccc2)c1CNC(=O)Nc1cccc(Cl)c1	i	i	i	-6.6*	i	82%*	i	i	i
Nc1ccc(Oc2ccc3nc(-c4ccccc4)c(-c4ccc([N+](=O)[O-])cc4)nc3c2)cc1	i	i	i	i	i	x	x	x	x
NC(=O)c1csc(-c2ccncc2)n1	i	i	i	-5.6*	i	i	i	i	i
O=C(CN1CCC(c2nc3ccccc3s2)CC1)NCc1ccccc1	i	i	i	-5.4*	i	i	i	i	i
COc1ccc(CCNc2nc(N3CCOCC3)nc(N3CCOCC3)n2)cc1OC	i	i	i	-5.9*	i	i	i	i	i
NCCCCCc1nnc(SCC(=O)c2ccc(Cl)cc2)o1	i	i	i	i	i	x	x	x	x
CCNc1ccc2noc3c2c1C(=O)c1ccccc1-3	i	i	i	-4.8*	i	i	0.58*	i	i

Screens from PubChem BioAssay.
